Data on 13 compounds can be found in ChEMBL document CHEMBL1240413, “Synthesis and evaluation of vinyl sulfones as caspase-3 inhibitors. A structure-activity study” (Eur J Med Chem, 2010).

The first assay concerns the target T1, Caspase-7 (Homo sapiens, UniProt P55210).
T1 sequence (P55210 whole entry): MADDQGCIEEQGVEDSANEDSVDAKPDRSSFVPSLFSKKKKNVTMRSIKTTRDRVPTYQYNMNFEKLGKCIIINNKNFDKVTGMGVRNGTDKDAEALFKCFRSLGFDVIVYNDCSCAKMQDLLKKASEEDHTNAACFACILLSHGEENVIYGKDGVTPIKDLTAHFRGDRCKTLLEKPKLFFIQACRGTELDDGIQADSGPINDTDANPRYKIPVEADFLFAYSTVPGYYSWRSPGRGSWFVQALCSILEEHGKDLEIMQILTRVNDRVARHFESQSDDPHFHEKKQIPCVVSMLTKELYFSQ
As to the kind of experiment: Inhibition of human recombinant caspase 7 assessed as fluorescent 7-amido-4-methylcoumarin release. An outline of the steps: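 Recombinant human caspase-7, 1 U per well final, was mixed with inhibitor at various concentrations in 20 mM HEPES, 2 mM EDTA, 0.1% CHAPS, 5 mM DTT, pH 7.4. The reaction was started by adding Ac-DEVD-AMC substrate, with a stock of 2 mM in DMSO. AMC release was followed continuously at 37 °C (ex 360, em 460 nm), and IC50 was determined.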
On to `O=C(O)C[C@@H](/C=C/S(=O)(=O)c1ccccc1)NC(=O)OCC1c2ccccc2-c2ccccc21`, for which the IC50 (commonly the midpoint of a concentration-inhibition curve) was greater than 200 µM. The same measure, in the same setting: then `CS(=O)(=O)/C=C/[C@H](CC(=O)O)NC(=O)OCC1c2ccccc2-c2ccccc21`, with greater than 200 µM. As for `CC[C@H](C)[C@H](NC(=O)OCc1ccccc1)C(=O)N[C@H](/C=C/S(C)(=O)=O)CC(=O)O`, the IC50 was greater than 200 µM.

Regarding `CC(C)[C@H](NC(=O)OCc1ccccc1)C(=O)N[C@H](/C=C/S(C)(=O)=O)CC(=O)O`, the IC50 is greater than 200 µM. Same read-out and setting: then `CC(=O)N[C@@H](CC(=O)O)C(=O)N[C@@H](CCC(=O)O)C(=O)N[C@H](C(=O)N[C@H](C=O)CC(=O)O)C(C)C`, with 0.0591 µM; and `CC(C)[C@H](NC(=O)OCC1c2ccccc2-c2ccccc21)C(=O)N[C@H](/C=C/S(C)(=O)=O)CC(=O)O`, with greater than 200 µM; and `CC(C)[C@H](NC(=O)OCC1c2ccccc2-c2ccccc21)C(=O)N[C@H](/C=C/S(=O)(=O)c1ccccc1)CC(=O)O`, with greater than 200 µM. Same read-out and setting: the result for `CC[C@H](C)[C@H](NC(=O)OCc1ccccc1)C(=O)N[C@H](/C=C/S(=O)(=O)c1ccccc1)CC(=O)O` reads greater than 200 µM.

The target of the next assay is T2, Caspase-3 (Homo sapiens, UniProt P42574).
T2 sequence (P42574 whole entry): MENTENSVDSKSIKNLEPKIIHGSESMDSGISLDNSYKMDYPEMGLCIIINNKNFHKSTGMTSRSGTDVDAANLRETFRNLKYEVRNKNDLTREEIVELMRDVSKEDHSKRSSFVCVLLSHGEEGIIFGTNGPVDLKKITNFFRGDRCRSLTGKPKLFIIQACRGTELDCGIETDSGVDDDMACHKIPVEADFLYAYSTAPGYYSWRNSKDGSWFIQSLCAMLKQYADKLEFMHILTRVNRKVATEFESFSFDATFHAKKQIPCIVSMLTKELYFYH
As to the kind of experiment: Inhibition of human recombinant caspase 3 assessed as fluorescent 7-amido-4-methylcoumarin release.
As for `C[C@H](NC(=O)OCc1ccccc1)C(=O)N[C@H](/C=C/S(=O)(=O)c1ccccc1)CC(=O)O`, the IC50 came out at 343 µM.

`O=C(O)C[C@@H](/C=C/S(=O)(=O)c1ccccc1)NC(=O)OCc1ccccc1`: the half-maximal inhibitory concentration (IC50) turned out to be 453 µM. Same read-out and setting: then `CC(C)[C@H](NC(=O)OCc1ccccc1)C(=O)N[C@H](/C=C/S(C)(=O)=O)CC(=O)O`, with 133 µM; and `CC(C)[C@H](NC(=O)OCc1ccccc1)C(=O)N[C@H](/C=C/S(=O)(=O)c1ccccc1)CC(=O)O`, with 388 µM. Still for that read-out and setting: then `CS(=O)(=O)/C=C/[C@H](CC(=O)O)NC(=O)OCc1ccccc1`, with 435 µM; and `C[C@H](NC(=O)OCc1ccccc1)C(=O)N[C@H](/C=C/S(C)(=O)=O)CC(=O)O`, with 656 µM.
